Assay results reported in PMC5604209 (Journal of Cancer, 2017).

Experiments:
[1] = molecular target: Abl (WT) (Homo sapiens, UniProt P00519); experiment: HTRF kinase enzyme assay; format: biochemical
Procedure, shortened: (§1)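 Recombinant kinases were assayed by HTRF KinEASE-TK in 50 mM HEPES pH 7.0, 0.1 mM Na3VO4, 0.01% BSA, 5 mM MgCl2, 1 mM DTT. Compound was made as an 11-point 3-fold series from a 1 mM DMSO stock and mixed with kinase for 5 min. […] Anti-TK cryptate plus streptavidin-XL665 was added for 1 h at 23 °C before TR-FRET read-out. IC50 is the mean of three independent duplicate runs.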

[2] = molecular target: Abl (T315I) (Homo sapiens, UniProt P00519, T315I); experiment: HTRF kinase enzyme assay; format: biochemical
[3] = molecular target: c-Kit (Homo sapiens, UniProt P10721); experiment: HTRF kinase enzyme assay; format: biochemical
Procedure, shortened: as §1

[4] = molecular target: VEGFR2 (Homo sapiens, UniProt P35968); experiment: HTRF kinase enzyme assay; format: biochemical
Procedure, shortened: as §1

[5] = molecular target: PDGFRβ (Homo sapiens, UniProt P09619); experiment: HTRF kinase enzyme assay; format: biochemical
Procedure, shortened: as §1

[6] = molecular target: EGFR (Homo sapiens, UniProt P00533); experiment: Kinase enzyme assay; format: biochemical
[7] = molecular target: T1, Abl enzyme (Homo sapiens, UniProt P00519); experiment: Kinetic mechanism of inhibition versus ATP; format: biochemical
[8] = molecular target: T1, Abl enzyme; experiment: Time-dependent inhibition and reversibility; format: biochemical
[9] = tested on: Ba/F3-Bcr-abl^WT; experiment: Cell proliferation assay; format: cell-based, murine; settings: Mus musculus, 72 h, read-out: Cell growth inhibition IC50
Procedure, shortened: (§2)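 Cells were grown in DMEM or RPMI-1640 with 10% FBS and penicillin/streptomycin at 37 °C, 5% CO2. PBMC were isolated on Ficoll-Paque, and Ba/F3 Bcr-Abl lines were stably transfected. Cells were seeded at low density. DMSO stocks were 3-fold diluted from 10 mM to 0.3 nM, then into serum-free medium before addition. After 72 h, CellTiter-Glo (adherent; RT 10 min) or CellTiter-Blue (suspension; 4 h) was read. IC50 is the mean of three independent duplicate experiments.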

[10] = tested on: Ba/F3-Bcr-abl^T315I; experiment: Cell proliferation assay; format: cell-based, murine; settings: Mus musculus, 72 h, read-out: Cell growth inhibition IC50
Procedure, shortened: as §2

[11] = tested on: Kasumi-1; experiment: Cell proliferation assay; format: cell-based; settings: Homo sapiens, Kasumi 1, 72 h, read-out: Cell growth inhibition IC50
Procedure, shortened: as §2

[12] = tested on: MV-4-11; experiment: Cell proliferation assay; format: cell-based; settings: read-out: Cell growth inhibition IC50; MV-4-11, acute myeloid leukemia, 72 hours
Procedure, shortened: as §2

[13] = tested on: HL-60; experiment: Cell proliferation assay; format: cell-based; settings: Homo sapiens, HL-60, 72 h, read-out: Cell growth inhibition IC50
Procedure, shortened: as §2

[14] = tested on: MKN-45; experiment: Cell proliferation assay; format: cell-based; settings: Homo sapiens, MKN-45, 72 h, read-out: Cell growth inhibition IC50
Procedure, shortened: as §2

[15] = tested on: PC-3; experiment: Cell proliferation assay; format: cell-based; settings: Homo sapiens, PC-3, 72 h, read-out: Cell growth inhibition IC50
Procedure, shortened: as §2

[16] = tested on: SMMC-7721; experiment: Cell proliferation assay; format: cell-based; settings: Homo sapiens, SMMC-7721, 72 h, read-out: Cell growth inhibition IC50
Procedure, shortened: as §2

[17] = tested on: Human PBMC; experiment: Cell proliferation assay; format: cell-based; settings: read-out: Cell growth inhibition IC50, human lymphocyte, 72 hours
Procedure, shortened: as §2

[18] = molecular target: phosphorylation of Bcr-Abl (Homo sapiens, UniProt P00519+P11274); experiment: Western blot, K562 and KU812 cells; format: cell-based; settings: for phosphorylation of Bcr-Abl kinase: 1 hour
Procedure, shortened: (§3)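 K562 or KU812 cells (1×10⁶ per well) were plated overnight at 37 °C, 5% CO2. They were treated 1 h with a concentration series, or with 100 nM for 0–24 h; 0.1% DMSO served as control. BCA-normalized lysates were run on 10% SDS-PAGE and transferred to PVDF. Blots were blocked in TBS-0.1% Tween-20 with 5% BSA, then probed with phospho-specific primaries (2 h RT or 4 °C overnight) and HRP anti-rabbit (1 h RT). Detection was by ECL.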

[19] = tested on: phosphorylation of Crkl; experiment: Western blot, K562 and KU812 cells; format: cell-based, human; settings: 100 nM, 1 hour
Procedure, shortened: as §3

[20] = tested on: phosphorylated ERK1/2 and STAT5; experiment: Western blot, K562 and KU812 cells; format: cell-based, human
Procedure, shortened: as §3

[21] = tested on: K562 cells; experiment: Apoptosis by Annexin V / 7-AAD flow cytometry; format: cell-based, human; settings: 10 μM, 24 hours
Procedure, shortened: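 K562 cells treated 24 h at 37 °C with test compound (0.1, 1.0 or 10 μM) or 0.1% DMSO. Cells were washed twice in PBS and resuspended in binding buffer with PE-Annexin V and 7-AAD for 15 min at RT in the dark. They were then diluted in binding buffer and read on a Guava flow cytometer. Early and late apoptotic fractions were scored.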

[22] = tested on: K562 cells; experiment: Cell cycle by propidium; format: cell-based, human; settings: 1 nM, 24 hours
Procedure, shortened: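 After 24 h exposure of K562 cells to test compound or DMSO, cells were washed in cold PBS and fixed overnight in ice-cold 70% ethanol. They were stained 1 h at 37 °C in PBS with 0.25 mg/mL RNase and 0.025 mg/mL propidium iodide. Cells were read on a Guava flow cytometer, and G1, S and G2/M fractions were quantified.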

[23] = Pharmacokinetic studies in rats; format: in vivo; settings: female, SD, rat, serum, po, 5 mg/kg
Procedure, shortened: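 Female SD rats (5–6 weeks) received a single 5 mg/kg oral dose. Blood was sampled serially from 2 min to 24 h, and serum was separated by centrifugation and stored at −80 °C. Serum levels were measured by LC-MS/MS, and T1/2, Tmax, Cmax and AUC0-INF were derived.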

[24] = tested on: liver CYP450 enzymes (all tested enzymes); experiment: Liver CYP450 enzyme inhibition; format: in vitro ADME
[25] = tested on: K562 xenograft; experiment: K562 tumor xenograft in nude mice; format: in vivo; settings: for tumor growth inhibition: p < 0.05
Procedure, shortened: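 Female athymic nude mice (5–6 weeks) were implanted subcutaneously in the right flank with K562 cells in 100 µL serum-free medium. Once tumors reached about 150–300 mm³, mice were randomized (10 per group) to vehicle or test compound at 5, 15 or 45 mg/kg by daily oral gavage. Caliper volume (w²×l)/2 and body weight were recorded every 2–3 days. TGI was taken versus vehicle, with t-test.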

[26] = tested on: KU812 xenograft; experiment: KU812 tumor xenograft in nude mice; format: in vivo; settings: 30 mg/kg QD; for treated mice with complete tumor regression: p < 0.01
[27] = PK/PD in K562 xenograft model: compound concentration in tumor; format: in vivo, nude mice; settings: nude, mouse, tumor tissue, po, 15 mg/kg
Procedure, shortened: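 In nude mice bearing K562 xenografts, tumor tissue was collected 2 h after one oral dose (5 or 15 mg/kg) of test compound. Compound concentration in tumor samples was quantified by LC-MS/MS.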

[28] = tested on: phosphorylation of Bcr-Abl and ERK1/2; experiment: PK/PD in K562 xenograft model: Western blot of tumor samples; format: in vivo, nude mice; settings: single oral dose 15 mg/kg, 2 hours
Procedure, shortened: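 K562 xenografts in nude mice were given a single oral dose of test compound (5 or 15 mg/kg). Tumors were harvested 2 h later, and lysates were probed by Western blot with antibodies to phospho-Bcr-Abl and phospho-ERK1/2.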

Chain of VEGFR2 (P35968 20-1356): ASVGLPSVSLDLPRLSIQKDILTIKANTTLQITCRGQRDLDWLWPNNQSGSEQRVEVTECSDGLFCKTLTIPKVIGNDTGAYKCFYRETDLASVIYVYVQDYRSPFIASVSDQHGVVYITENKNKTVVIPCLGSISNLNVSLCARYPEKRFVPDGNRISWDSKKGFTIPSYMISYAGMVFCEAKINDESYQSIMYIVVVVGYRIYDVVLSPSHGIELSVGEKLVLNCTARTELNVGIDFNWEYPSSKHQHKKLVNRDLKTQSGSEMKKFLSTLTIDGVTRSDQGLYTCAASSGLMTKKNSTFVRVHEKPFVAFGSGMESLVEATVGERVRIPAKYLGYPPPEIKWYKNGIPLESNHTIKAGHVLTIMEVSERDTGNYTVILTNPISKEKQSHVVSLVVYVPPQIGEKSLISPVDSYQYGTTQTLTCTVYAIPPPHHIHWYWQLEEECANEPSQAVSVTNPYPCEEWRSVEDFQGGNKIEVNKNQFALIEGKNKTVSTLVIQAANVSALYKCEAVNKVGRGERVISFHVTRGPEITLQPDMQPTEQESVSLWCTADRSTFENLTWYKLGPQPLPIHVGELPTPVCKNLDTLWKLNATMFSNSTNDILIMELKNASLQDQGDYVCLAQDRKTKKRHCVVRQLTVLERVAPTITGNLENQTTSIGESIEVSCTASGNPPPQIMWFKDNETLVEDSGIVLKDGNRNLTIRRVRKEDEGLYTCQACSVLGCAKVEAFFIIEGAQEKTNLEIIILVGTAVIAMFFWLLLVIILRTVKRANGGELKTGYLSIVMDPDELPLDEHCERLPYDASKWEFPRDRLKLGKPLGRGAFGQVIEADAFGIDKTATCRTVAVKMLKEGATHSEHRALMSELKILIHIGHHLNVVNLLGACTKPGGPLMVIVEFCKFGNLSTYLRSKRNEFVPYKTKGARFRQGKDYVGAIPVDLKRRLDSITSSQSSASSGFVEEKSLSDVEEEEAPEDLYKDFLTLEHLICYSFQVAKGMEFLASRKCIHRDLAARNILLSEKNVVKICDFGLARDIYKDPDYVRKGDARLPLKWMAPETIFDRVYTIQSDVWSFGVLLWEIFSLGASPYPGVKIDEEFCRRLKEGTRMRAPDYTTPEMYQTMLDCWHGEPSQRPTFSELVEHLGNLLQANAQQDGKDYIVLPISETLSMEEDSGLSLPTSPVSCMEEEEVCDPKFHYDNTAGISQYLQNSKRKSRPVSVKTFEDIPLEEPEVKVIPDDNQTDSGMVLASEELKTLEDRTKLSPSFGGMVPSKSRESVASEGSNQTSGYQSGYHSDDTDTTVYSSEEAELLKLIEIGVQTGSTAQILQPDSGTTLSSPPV
Chain of c-Kit (P10721 26-976): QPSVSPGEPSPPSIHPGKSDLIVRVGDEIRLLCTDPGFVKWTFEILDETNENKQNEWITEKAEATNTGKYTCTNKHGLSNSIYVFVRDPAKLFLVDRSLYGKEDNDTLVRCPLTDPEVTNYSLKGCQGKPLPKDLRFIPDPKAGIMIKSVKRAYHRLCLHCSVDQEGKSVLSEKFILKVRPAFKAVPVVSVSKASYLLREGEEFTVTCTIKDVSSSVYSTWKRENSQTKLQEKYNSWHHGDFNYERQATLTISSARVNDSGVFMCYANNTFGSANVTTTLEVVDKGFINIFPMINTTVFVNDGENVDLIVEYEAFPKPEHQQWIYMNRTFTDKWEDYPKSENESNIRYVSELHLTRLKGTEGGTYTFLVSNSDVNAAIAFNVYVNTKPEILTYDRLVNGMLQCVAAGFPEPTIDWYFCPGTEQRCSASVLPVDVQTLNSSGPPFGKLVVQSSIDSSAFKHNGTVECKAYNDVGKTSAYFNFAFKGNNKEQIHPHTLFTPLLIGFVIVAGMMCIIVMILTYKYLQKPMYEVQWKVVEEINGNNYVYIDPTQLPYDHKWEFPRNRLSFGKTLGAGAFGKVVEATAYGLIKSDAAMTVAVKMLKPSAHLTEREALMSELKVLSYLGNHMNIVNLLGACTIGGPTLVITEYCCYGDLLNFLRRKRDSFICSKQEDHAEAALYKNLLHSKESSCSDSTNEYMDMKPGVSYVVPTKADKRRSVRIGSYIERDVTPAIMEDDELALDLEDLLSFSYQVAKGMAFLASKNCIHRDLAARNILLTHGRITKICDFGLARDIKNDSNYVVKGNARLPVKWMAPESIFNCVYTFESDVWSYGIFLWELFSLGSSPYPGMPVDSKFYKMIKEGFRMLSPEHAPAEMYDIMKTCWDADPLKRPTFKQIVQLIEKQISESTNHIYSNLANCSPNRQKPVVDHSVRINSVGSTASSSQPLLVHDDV
Chain of EGFR (P00533 25-1210): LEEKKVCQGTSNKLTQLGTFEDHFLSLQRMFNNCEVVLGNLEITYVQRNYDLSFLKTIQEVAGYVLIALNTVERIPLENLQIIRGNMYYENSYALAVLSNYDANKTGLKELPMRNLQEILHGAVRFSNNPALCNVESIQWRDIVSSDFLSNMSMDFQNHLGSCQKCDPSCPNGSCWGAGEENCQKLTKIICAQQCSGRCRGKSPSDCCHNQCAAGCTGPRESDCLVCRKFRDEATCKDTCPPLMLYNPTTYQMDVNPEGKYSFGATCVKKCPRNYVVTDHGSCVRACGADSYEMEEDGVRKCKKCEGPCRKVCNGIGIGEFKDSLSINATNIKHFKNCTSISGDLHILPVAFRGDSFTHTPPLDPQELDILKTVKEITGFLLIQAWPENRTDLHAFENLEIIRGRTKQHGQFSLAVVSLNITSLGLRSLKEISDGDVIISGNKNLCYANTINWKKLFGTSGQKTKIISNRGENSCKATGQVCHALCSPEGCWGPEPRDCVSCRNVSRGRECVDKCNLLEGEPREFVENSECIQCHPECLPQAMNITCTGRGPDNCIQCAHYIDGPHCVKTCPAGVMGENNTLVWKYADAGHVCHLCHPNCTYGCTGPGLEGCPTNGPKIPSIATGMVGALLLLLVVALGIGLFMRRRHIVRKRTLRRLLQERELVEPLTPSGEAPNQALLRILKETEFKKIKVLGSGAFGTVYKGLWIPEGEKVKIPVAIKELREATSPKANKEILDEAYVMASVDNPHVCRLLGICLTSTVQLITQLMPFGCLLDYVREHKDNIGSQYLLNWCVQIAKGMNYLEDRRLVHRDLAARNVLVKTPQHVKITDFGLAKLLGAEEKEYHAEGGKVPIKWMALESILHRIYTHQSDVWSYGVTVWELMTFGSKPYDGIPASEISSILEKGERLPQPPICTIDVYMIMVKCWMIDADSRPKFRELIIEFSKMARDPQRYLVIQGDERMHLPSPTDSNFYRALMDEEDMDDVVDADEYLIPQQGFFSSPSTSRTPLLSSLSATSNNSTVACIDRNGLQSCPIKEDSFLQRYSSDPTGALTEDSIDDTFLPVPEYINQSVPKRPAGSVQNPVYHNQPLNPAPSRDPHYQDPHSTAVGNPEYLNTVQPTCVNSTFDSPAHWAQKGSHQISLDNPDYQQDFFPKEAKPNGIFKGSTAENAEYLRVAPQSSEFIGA
Chain of PDGFRβ (P09619 33-1106): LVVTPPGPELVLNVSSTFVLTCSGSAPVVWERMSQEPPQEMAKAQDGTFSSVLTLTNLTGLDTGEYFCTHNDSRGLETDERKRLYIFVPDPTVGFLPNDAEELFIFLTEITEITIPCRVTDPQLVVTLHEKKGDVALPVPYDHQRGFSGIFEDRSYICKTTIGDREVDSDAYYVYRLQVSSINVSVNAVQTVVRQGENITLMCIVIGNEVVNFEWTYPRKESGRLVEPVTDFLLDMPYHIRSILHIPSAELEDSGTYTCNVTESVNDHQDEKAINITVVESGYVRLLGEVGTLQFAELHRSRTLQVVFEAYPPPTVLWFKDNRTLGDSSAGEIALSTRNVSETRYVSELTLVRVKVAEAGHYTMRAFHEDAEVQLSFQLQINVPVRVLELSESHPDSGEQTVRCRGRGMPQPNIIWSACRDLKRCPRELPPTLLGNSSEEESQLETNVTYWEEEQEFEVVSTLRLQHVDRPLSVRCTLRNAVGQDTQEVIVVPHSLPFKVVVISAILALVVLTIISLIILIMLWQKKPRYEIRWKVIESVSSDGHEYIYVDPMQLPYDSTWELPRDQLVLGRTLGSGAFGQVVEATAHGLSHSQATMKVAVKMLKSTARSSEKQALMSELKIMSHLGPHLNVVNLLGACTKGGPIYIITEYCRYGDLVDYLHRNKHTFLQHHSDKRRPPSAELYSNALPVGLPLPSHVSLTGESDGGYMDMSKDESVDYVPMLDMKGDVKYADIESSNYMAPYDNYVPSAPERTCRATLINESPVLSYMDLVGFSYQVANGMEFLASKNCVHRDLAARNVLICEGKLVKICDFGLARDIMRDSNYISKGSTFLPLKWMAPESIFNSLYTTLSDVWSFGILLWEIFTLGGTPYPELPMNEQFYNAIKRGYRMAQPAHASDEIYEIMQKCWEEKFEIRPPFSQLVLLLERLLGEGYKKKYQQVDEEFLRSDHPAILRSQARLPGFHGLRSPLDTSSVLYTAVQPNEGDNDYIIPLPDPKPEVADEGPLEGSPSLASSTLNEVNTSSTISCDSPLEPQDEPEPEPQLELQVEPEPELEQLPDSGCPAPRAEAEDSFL

## Cc1ccc(NC(=O)c2ccc3c(c2)CC[C@@H]3N2CCN(C)CC2)cc1C#Cc1cnc2ccc(Cl)nn12 [CT-721, (S)-N-(3-((6-chloroimidazo[1,2-b]pyridazin-3-yl)ethynyl)-4-methylphenyl)-1-(4-methylpiperazin-1-yl)-2,3-dihydro-1H-indene-5-carboxamide]
[1]
  IC50: 21.3 ± 1.1 nM
[2]
  IC50: 65 ± 6.2 nM
[3]
  IC50: 9.2 nM
[4]
  IC50: 48.9 nM
[5]
  IC50: 106 nM
[6]
  IC50: 130 nM
[7]
  Ki: 7.3 nM
[7]; enzyme-ATP complex
  Ki': 775 nM
[8]
  koff: 5.37e-05 s⁻¹
[8]; IC50 for Abl kinase, Normal (no preincubation, 0 min)
  IC50: 12.1 nM
[8]; from 12.1 nM to 1.3 nM, 120 min
  decrease of IC50 after preincubation: 9 fold
[9]
  IC50: 1.6 ± 0.3 nM
[10]
  IC50: 18.5 ± 12 nM
[11]
  IC50: 53 ± 6 nM
[12]
  IC50: 232 ± 55 nM
[13]
  IC50: 1000 to 10000 nM
[14]
  IC50: 1000 to 10000 nM
[15]
  IC50: 1000 to 10000 nM
[16]
  IC50: 1000 to 10000 nM
[17]
  IC50: 1000 to 10000 nM
[18]; 10 nM
  phosphorylation of Bcr-Abl kinase: significantly suppressed
[18]; 100 nM
  phosphorylation of Bcr-Abl kinase: totally blocked
[18]; time course, 100 nM
  duration of blockage of phosphorylation of Bcr-Abl and Crkl: at least 24 hours
[19]
  phosphorylation of Crkl: significantly inhibited
[20]
  levels of phosphorylated ERK1/2 and STAT5: dose-dependently repressed
[21]
  late-phase apoptosis: late-phase apoptosis was also observed
[22]
  cell cycle arrest: pronounced G0/G1 phase arrest
[23]
  AUC(0-inf): 5420 ng·h/mL
  Cmax: 303 ng/mL
  Tmax: 6.67 h
  half-life: 8.83 h
[24]
  IC50: > 10000 nM
[25]; K562 xenograft, 5 mg/kg PO QD
  tumor growth inhibition: 51.4%
[25]; K562 xenograft, 15 mg/kg PO QD, 12 days
  tumor growth inhibition: 76%
[25]; K562 xenograft, 45 mg/kg PO QD, 9 days, p < 0.01
  mice completely cured, tumors disappeared completely: 90%
[25]; K562 xenograft, 5, 15 and 45 mg/kg
  body weight of xenograft mice: without causing significant bodyweight loss
[26]; after 5 days
  tumor growth: notably inhibited with partial regression observed
[26]; after 8 days
  treated mice with complete tumor regression: 50%
[26]; after 18 days
  treated mice with complete tumor regression: 80%
[26]; compared to the vehicle group
  body weight of xenograft mice: no significant body weight loss
[27]
  concentration at 2 h: 254 ng/mL
[28]
  Bcr-Abl and ERK phosphorylation in tumor: almost complete inhibition
